# Experimental data as given in ChEMBL document CHEMBL4433213, “Investigation on 2',3'-O-Substituted ATP Derivatives and Analogs as Novel P2X3 Receptor Antagonists” (ACS Med Chem Lett, 2019).
# The source made the active and inactive calls. No cut-off for these calls is given here.
# Experiments:
# [1] = target: T1, P2X purinoceptor 2 (Homo sapiens) (UniProt Q9UBL9); assay: Antagonist activity at human P2X2R transfected in human 1321N1 cells assessed as inhibition of ATP-induced calcium influx relative to control; format: cell-based; settings: concentration not given here
# T1 sequence (whole entry): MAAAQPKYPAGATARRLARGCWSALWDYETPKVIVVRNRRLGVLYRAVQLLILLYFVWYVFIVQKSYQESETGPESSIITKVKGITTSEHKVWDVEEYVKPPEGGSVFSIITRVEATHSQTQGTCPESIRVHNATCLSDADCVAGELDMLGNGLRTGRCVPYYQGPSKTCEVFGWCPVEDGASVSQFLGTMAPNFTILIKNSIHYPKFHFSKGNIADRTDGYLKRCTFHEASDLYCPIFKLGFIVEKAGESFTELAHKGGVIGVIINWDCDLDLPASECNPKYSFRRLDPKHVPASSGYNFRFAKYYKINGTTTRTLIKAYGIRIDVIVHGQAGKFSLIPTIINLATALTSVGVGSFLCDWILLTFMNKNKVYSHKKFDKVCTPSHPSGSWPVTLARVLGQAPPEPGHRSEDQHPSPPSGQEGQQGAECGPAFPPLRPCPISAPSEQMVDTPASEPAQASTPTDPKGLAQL
# Summary of the method: (§1)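 1321N1 astrocytoma cells stably expressing human P2X1, P2X2, P2X3 or P2X4 receptor. Calcium influx was induced by ATP at the EC80 for each subtype. Results are given as IC50 (μM) or % inhibition at the indicated concentration.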
# [2] = target: T2, P2X purinoceptor 3 (Mus musculus, UniProt Q3UR32); assay: Antagonist activity at P2X3R in mouse TG sensory neurons assessed as inhibition of P2X3R agonist alpha,beta-meATP-induced current at -65 mV holding potential by whole cell voltage clamp method
# T2 sequence (Q3UR32 whole entry): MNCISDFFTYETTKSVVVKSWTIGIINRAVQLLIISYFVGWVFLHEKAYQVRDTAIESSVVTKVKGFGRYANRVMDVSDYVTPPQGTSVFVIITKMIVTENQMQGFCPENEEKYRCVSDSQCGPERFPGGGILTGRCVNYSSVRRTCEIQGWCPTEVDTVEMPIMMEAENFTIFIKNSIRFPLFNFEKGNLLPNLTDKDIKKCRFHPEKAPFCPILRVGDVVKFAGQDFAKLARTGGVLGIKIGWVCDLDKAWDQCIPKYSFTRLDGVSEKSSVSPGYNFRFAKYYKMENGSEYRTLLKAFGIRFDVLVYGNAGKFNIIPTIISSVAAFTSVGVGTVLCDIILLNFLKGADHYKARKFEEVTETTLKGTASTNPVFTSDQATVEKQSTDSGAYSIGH
# Summary of the method: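 Mouse trigeminal sensory neurons were recorded by whole-cell patch clamp. Test compound (0.001–10 μM) was applied before 10 μM α,β-meATP, and inhibition of the agonist-evoked P2X3 current was measured. IC50 was taken from concentration–inhibition curves. N = 5–6 cells.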
# [3] = target: T3, P2X purinoceptor 3 (Homo sapiens, UniProt P56373); assay: Antagonist activity at human P2X3R transfected in human 1321N1 cells assessed as inhibition of ATP-induced calcium influx; format: cell-based; summary of the method: as §1
# T3 sequence (P56373 whole entry): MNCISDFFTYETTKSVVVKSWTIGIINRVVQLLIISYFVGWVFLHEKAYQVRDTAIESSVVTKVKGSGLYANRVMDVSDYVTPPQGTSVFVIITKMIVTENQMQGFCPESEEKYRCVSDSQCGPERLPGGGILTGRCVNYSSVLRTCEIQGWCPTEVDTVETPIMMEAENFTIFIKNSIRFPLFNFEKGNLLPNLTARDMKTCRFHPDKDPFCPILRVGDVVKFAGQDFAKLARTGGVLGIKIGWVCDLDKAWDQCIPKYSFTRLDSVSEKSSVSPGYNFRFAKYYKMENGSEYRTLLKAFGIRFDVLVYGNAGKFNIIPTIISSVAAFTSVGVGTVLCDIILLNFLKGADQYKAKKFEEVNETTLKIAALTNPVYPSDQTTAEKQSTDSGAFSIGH
# [4] = target: T4, P2X purinoceptor 2 (Homo sapiens, UniProt Q9UBL9); assay: Antagonist activity at human P2X2R transfected in human 1321N1 cells assessed as inhibition of ATP-induced calcium influx; format: cell-based; summary of the method: as §1
# T4 sequence (Q9UBL9 whole entry): T1 sequence (whole entry)
# [5] = target: T5, P2X purinoceptor 7 (Homo sapiens) (UniProt Q99572); assay: Antagonist activity at human P2X7R transfected in human 1321N1 cells assessed as inhibition of Bz-ATP-induced calcium influx relative to control; format: cell-based; settings: concentration not given here
# T5 sequence (whole entry): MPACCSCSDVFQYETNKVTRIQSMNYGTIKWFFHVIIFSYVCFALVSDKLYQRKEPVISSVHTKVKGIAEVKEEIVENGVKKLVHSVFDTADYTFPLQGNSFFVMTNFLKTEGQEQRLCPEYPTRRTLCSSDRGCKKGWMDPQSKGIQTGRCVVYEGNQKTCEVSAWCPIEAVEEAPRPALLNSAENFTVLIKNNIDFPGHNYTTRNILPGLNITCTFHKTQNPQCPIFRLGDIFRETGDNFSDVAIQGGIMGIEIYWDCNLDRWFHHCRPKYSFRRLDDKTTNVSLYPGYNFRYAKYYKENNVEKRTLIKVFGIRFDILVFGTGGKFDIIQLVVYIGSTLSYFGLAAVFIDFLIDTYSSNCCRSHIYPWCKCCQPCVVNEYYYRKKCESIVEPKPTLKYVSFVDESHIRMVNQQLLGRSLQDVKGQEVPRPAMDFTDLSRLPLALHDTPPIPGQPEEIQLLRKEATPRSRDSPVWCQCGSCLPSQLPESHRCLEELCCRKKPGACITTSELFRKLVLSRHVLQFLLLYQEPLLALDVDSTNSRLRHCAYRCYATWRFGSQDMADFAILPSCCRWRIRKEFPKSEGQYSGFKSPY
# [6] = target: T6, P2X purinoceptor 1 (Homo sapiens, UniProt P51575); assay: Antagonist activity at human P2X1R transfected in human 1321N1 cells assessed as inhibition of ATP-induced calcium influx; format: cell-based; summary of the method: as §1
# T6 sequence (P51575 whole entry): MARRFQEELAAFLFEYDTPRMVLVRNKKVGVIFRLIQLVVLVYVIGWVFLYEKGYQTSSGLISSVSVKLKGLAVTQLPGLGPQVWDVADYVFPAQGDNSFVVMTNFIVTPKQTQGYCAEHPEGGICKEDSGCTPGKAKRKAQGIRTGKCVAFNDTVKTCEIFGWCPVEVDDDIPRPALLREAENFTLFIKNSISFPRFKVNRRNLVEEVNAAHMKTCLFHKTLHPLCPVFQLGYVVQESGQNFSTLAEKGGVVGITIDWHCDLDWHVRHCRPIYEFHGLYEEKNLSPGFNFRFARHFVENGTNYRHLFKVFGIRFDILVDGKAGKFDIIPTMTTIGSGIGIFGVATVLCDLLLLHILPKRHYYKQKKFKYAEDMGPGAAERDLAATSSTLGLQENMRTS
# [7] = target: T7, P2X purinoceptor 3 (Mus musculus) (UniProt Q3UR32); assay: Agonist activity at P2X3R in mouse TG sensory neurons assessed as induction of channel current at 10 uM at -65 mV holding potential by whole cell voltage clamp method relative to alpha,beta-meATP
# T7 sequence (whole entry): T2 sequence (Q3UR32 whole entry)
inhibition [1] [%],IC50 [2] [µM],IC50 [3] [µM],IC50 [4] [µM],inhibition [5] [%],IC50 [6] [µM],Activity [7],Structure (SMILES)
9,0.127,17.5,> 100,-1,> 100,inactive,Nc1ncnc2c1ncn2[C@@H]1O[C@H](COP(=O)(O)CP(=O)(O)OP(=O)(O)O)[C@H]2OC3(CCCCC3)O[C@H]21
6,0.024,4.11,> 100,5,41.1,inactive,CC1(C)O[C@@H]2[C@H](O1)[C@@H](COP(=O)(O)OP(=O)(O)OP(=O)(O)O)O[C@H]2n1cnc2c(N)ncnc21
36,> 1,> 100,> 100,21,> 100,inactive,Nc1ncnc2c1ncn2[C@@H]1O[C@H](COP(=O)(O)OP(=O)(O)OP(=O)(O)O)[C@H]2OCO[C@H]21
